Where two headings read alike, the source gives them in different places.
Key:
[1] = system: Vβ7+ NKT cells; assay: Vβ usage of NKT cells after 3 days of in vitro proliferation; assay type: cell-based, mouse; conditions: Vβ usage by cell division peak
Procedure, shortened: (§1)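 Jα18−/− mouse splenocytes were pulsed overnight with glycolipid plus IL-2 (100 U/ml), then spun through FCS and resuspended to remove excess lipid. Thymocytes were NKT-enriched by complement depletion of anti-HSA/anti-CD8-labelled cells, cleared of dead cells by gradient, and labelled with CFSE […] for 10 min at 37C. Cells were co-cultured at 2:1 splenocytes:thymocytes for 72h.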

[2] = system: NKT cells; assay: IFN-γ production by NKT cells, intracellular cytokine staining; assay type: cell-based, mouse; conditions: 100 ng/ml, 8h stimulation, ICS
Procedure, shortened: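 NKT-enriched thymocytes were cultured for 8h with Jα18−/− splenocytes pulsed with 100 ng/ml glycolipid, with GolgiStop for the last 4h. Cells were surface stained, fixed, permeabilised and stained with anti-IFN-γ. Readout was percent IFN-γ⁺ among α-GalCer-CD1d tetramer⁺ cells. Data representative of 4 experiments.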

[3] = system: NKT cells; assay type: cell-based, mouse; conditions: 3 d culture
Procedure, shortened: as §1

[4] = system: NKT cells; assay: Cytokines in culture supernatant, cytometric bead array; assay type: cell-based, mouse; conditions: 100 ng/ml, 8h stimulation
[5] = system: NKT cells; conditions: ICS at 2 and 6 hours after in vivo challenge, compared to α-GalCer; ref Sullivan et al 2010; cited from earlier work
[6] = biological target: mouse Vβ8.2 NKT TCR (Mus musculus, UniProt P11609+Z9CWY5XBV8); assay: Surface plasmon resonance of NKT TCR binding to CD1d-AGL complexes
Procedure, shortened: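 SPR used soluble mouse NKT TCR (Vα14-Jα18; Vβ8.2) injected over streptavidin-immobilised mouse CD1d loaded with glycolipid, with a reference cell of unloaded CD1d. KD was derived from equilibrium responses. Kinetic rate constants were also fitted, with t1/2 determined from the interactions.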

[7] = Serum cytokines after in vivo treatment; conditions: 20h after in vivo treatment, compared to C20:2 and OCH

mouse Vβ8.2 NKT TCR, sequence (P11609 whole entry, looked up, other chains not shown): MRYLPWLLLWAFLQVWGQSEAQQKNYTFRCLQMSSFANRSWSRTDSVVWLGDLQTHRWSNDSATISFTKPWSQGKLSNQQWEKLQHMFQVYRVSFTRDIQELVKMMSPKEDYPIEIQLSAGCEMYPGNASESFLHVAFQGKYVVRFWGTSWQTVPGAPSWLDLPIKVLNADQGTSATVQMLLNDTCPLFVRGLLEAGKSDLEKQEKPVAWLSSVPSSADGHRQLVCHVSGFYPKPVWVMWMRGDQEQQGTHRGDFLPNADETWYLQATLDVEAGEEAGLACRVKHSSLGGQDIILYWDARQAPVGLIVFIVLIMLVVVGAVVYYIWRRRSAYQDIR

Compound	bias toward Vβ7 proliferation [1]	IFN-γ producing NKT cells [2]	NKT cell proliferation ([3]; 1 ng/ml glycolipid)	NKT cell proliferation ([3]; 100 ng/ml glycolipid)	Th2 bias of cytokine production [4]	further results
CCCCCCCCCCCCCCCCCCCCCCCCCC(=O)N[C@@H](CO[C@H]1O[C@H](CO)C[C@H](O)[C@H]1O)[C@H](O)CCCCCCCCCCCCCCC [4′,4″-deoxy-α-GalCer]	showed a Vβ7 bias	less potent inducers of IFN-γ production				
CCCCCCCCCCCCCCCCCCCCCCCCCC(=O)N[C@@H](CO[C@H]1O[C@H](CO)C[C@H](O)[C@H]1O)[C@H](O)[C@H](O)CCCCCCCCCCCCCC [4′-deoxy-α-GalCer]	showed a Vβ7 bias	less potent inducers of IFN-γ production				
CCCCC/C=C\C/C=C\CCCCCCCCCC(=O)N[C@@H](CO[C@H]1O[C@H](CO)[C@H](O)[C@H](O)[C@H]1O)[C@H](O)[C@H](O)CCCCCCCCCCCCCC [C20:2]		highest percentages of IFN-γ producing NKT cells	barely induced NKT cell proliferation	able to induce proliferation	not apparent	
CCCCCCCCCCCCCCCCCCCCCCCC(=O)N[C@@H](COC1OC(CO)C(O)C(O)C1O)[C@H](O)[C@H](O)CCCCC (stereo partly shown) [OCH, reference compound]	loss of Vβ7^+ NKT cells with each progressive division cycle	highest percentages of IFN-γ producing NKT cells	consistently weaker in comparison to the non-truncated AGLs		not apparent	Th2 bias of NKT cell cytokine production [5]: fails to reveal a Th2 bias; t1/2 life of the interaction, comparison in words [6]: markedly longer half life when compared to that of the 3′,4″-deoxy AGL; affinity relative to the NKT TCR-CD1d-α-GalCer interaction ([6]; compared with the α-GalCer positive control): approximately 20%; effect on kinetic rate constants (ka, kd) ([6]; compared with α-GalCer, in words): impacted negatively on the association constant
CCCCCCCCCCCCCCCCCCCCCCCCCC(=O)N[C@@H](CO[C@H]1O[C@H](CO)[C@H](O)[C@H](O)[C@H]1O)[C@H](O)[C@H](O)CCCCCCCCCCCCCC [α-GalCer, α-galactosylceramide]		highest percentages of IFN-γ producing NKT cells				Kd [6]: ~0.059 µM; t1/2 life of the interaction ([6]; NKT TCR-CD1d-glycolipid interaction): approximately 20 s; serum IFN-γ response [7]: more sustained IFN-γ response at 20h
CCCCC/C=C\C/C=C\CCCCCCCCCC(=O)N[C@@H](CO[C@H]1O[C@H](CO)[C@@H](O)[C@H](O)[C@H]1O)[C@H](O)[C@H](O)CCCCCCCCCCCCCC [α-GlcCer (C20:2)]	showed a Vβ7 bias	least IFN-γ production of all	barely induced NKT cell proliferation	able to induce proliferation		bias toward Vβ7 proliferation ([1]; listed as α-GlcCer): progressively enriched with each division cycle

— article PMC3064745 (Immunity, 2011)
